Reference: ChEMBL document CHEMBL4049455, “Discovery of a B-Cell Lymphoma 6 Protein-Protein Interaction Inhibitor by a Biophysics-Driven Fragment-Based Approach” (J Med Chem, 2017)
Each block holds one molecule with its values, some of them ahead of it. The source made the active and inactive calls. The rule behind the calls is not given here.

How the values were obtained:
[1] = target: T1, B-cell lymphoma 6 protein (Homo sapiens, UniProt P41182); assay: Binding affinity to wild-type human biotinylated Avi-tagged BCL6 BTB domain (5 to 129 amino acid residues) expressed in Escherichia coli BL21 (DE3) using 3 % DMSO by SPR analysis
Procedure, shortened: (§1)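 SPR (Biacore 4000) binding of BCoR peptide to immobilized wild-type or Cys-mutant BTB in running buffer containing 1%, 3% or 5% DMSO. Peptide ran from a top concentration of 100 μM in 2-fold dilutions. KD and Rmax were fitted from equilibrium response against peptide concentration.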

[2] = target: T1, B-cell lymphoma 6 protein; assay: Binding affinity to wild-type human biotinylated Avi-tagged BCL6 BTB domain (5 to 129 amino acid residues) expressed in Escherichia coli BL21 (DE3) using 5 % DMSO by SPR analysis; procedure, shortened: as §1
[3] = target: T2, B-cell lymphoma 6 protein (Homo sapiens, UniProt P41182, C67R/C84N/C8Q); assay: Binding affinity to captured human biotinylated Avi-tagged BCL6 BTB domain (5 to 129 amino acid residues) C8Q/C67R/C84N triple mutant expressed in Escherichia coli BL21 (DE3) by SPR analysis
Procedure, shortened: (§2)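 Biacore 4000 SPR. Biotinylated BTB (mutant or wild-type) was captured, and wild-type was also amine-coupled on a separate spot, with NeutrAvidin detected as a reference spot. Responses were referenced between spots. Fragments were run from a top concentration of 1 mM in 2-fold dilutions. KD came from equilibrium response plotted against concentration, with BCoR peptide (100 μM) as the positive control.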

[4] = target: T2, B-cell lymphoma 6 protein; assay: (§3) Binding affinity to human biotinylated Avi-tagged BCL6 BTB domain C8Q/C67R/C84N triple mutant expressed in Escherichia coli BL21 (DE3) using 3 % DMSO by SPR analysis; procedure, shortened: as §1
[5] = system: B-cell lymphoma 6 protein (Homo sapiens), P41182 [C8Q,C67R,C84N]; assay: as §3; procedure, shortened: as §1
[6] = target: T2, B-cell lymphoma 6 protein; assay: (§4) Binding affinity to human biotinylated Avi-tagged BCL6 BTB domain C8Q/C67R/C84N triple mutant expressed in Escherichia coli BL21 (DE3) using 1 % DMSO by SPR analysis; procedure, shortened: as §1
[7] = system: B-cell lymphoma 6 protein (Homo sapiens), P41182 [C8Q,C67R,C84N]; assay: as §4; procedure, shortened: as §1
[8] = target: T1, B-cell lymphoma 6 protein; assay: Binding affinity to wild-type human biotinylated Avi-tagged BCL6 BTB domain (5 to 129 amino acid residues) expressed in Escherichia coli BL21 (DE3) using 1 % DMSO by SPR analysis; procedure, shortened: as §1
[9] = target: T2, B-cell lymphoma 6 protein; assay: (§5) Binding affinity to human biotinylated Avi-tagged BCL6 BTB domain C8Q/C67R/C84N triple mutant expressed in Escherichia coli BL21 (DE3) using 5 % DMSO by SPR analysis; procedure, shortened: as §1
[10] = system: B-cell lymphoma 6 protein (Homo sapiens), P41182 [C8Q,C67R,C84N]; assay: as §5; procedure, shortened: as §1
[11] = target: T1, B-cell lymphoma 6 protein; assay: Binding affinity to captured wild-type human biotinylated Avi-tagged BCL6 BTB domain (5 to 129 amino acid residues) expressed in Escherichia coli BL21 (DE3) by SPR analysis
[12] = target: T1, B-cell lymphoma 6 protein; assay: Binding affinity to coupled wild-type human biotinylated Avi-tagged BCL6 BTB domain (5 to 129 amino acid residues) expressed in Escherichia coli BL21 (DE3) by SPR analysis; procedure, shortened: as §2
[13] = system: B-cell lymphoma 6 protein (Homo sapiens), P41182 [C8Q,C67R,C84N]; assay: Inhibition of BCoR peptide binding to human biotinylated His/Avi/SUMO/FLAG-tagged BCL6 BTB domain (5 to 129 amino acid residues) C8Q/C67R/C84N triple mutant expressed in Escherichia coli BL21 (DE3) by SPR competition assay
[14] = system: B-cell lymphoma 6 protein (Homo sapiens), P41182 [C8Q,C67R,C84N]; assay: Binding affinity to human biotinylated His/Avi/SUMO/FLAG-tagged BCL6 BTB domain (5 to 129 amino acid residues) C8Q/C67R/C84N triple mutant expressed in Escherichia coli BL21 (DE3) by STD-NMR spectroscopy
Procedure, shortened: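 STD-NMR was run on a sample of 400 μM ligand with 20 μM BCL6 BTB at 15 °C, using 32 scans. On- and off-resonance saturation was at 0.4 and 30 ppm, with 2.0 s total saturation. Binding was read as signal decrease on on-resonance irradiation.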

[15] = target: T1, B-cell lymphoma 6 protein; assay: Binding affinity to recombinant RED-NHS labeled BCL6 BTB domain (unknown origin) expressed in Escherichia coli BL21 (DE3) after 10 mins by microscale thermophoresis method
[16] = target: T1, B-cell lymphoma 6 protein; assay: Binding affinity to 6His-tagged human BCL6 BTB domain (7 to 128 amino acid residues) expressed in Escherichia coli Rosetta (DE3) after 1 min by fluorescence polarization assay

- Kd [1]: 9.3 µM
- Rmax [1]: 242 RU
- Kd [2]: 12 µM
- Rmax [2]: 243 RU
- Kd [3]: 40 µM
- Kd [4]: 21 µM
- Rmax [5]: 302 RU
- Kd [6]: 17 µM
- Rmax [7]: 311 RU
- Kd [8]: 7.5 µM
- Rmax [8]: 245 RU
- Kd [9]: 25 µM
- Rmax [10]: 304 RU
- Activity [11]: Dose-dependent effect
- Kd [11]: 17 µM
- Kd [12]: 14 µM
Molecule: Ac-RSEIISTAPSSWVVPPK-OH

- Kd [11]: 180 µM
Molecule: Nc1ncc(F)c(Nc2ccccc2)n1

- Kd [11]: 3000 µM
Molecule: Nc1nccc(Nc2ccccc2)n1

- Kd [11]: 9.3 µM
Molecule: O=C1Cc2cc(Nc3ncncc3Cl)ccc2N1

- inhibition [13]: Active
- Activity [14]: Active
Molecule: Nc1ncnc(Nc2ccccc2)n1

- Kd [15]: 129 µM
Molecule: O=C(O)CC(C(=O)O)N1C(=O)/C(=C2/C(=O)Nc3ccc(Br)cc32)SC1=S (stereo not drawn)

- Kd [16]: 1 mM
Molecule: CO[C@H]1/C=C/O[C@@]2(C)Oc3c(C)c(O)c4c(O)c(cc(O)c4c3C2=O)NC(=O)/C(C)=C\C=C\[C@H](C)[C@H](O)[C@@H](C)[C@@H](O)[C@@H](C)[C@H](OC(C)=O)[C@@H]1C [RIFAMYCIN]
